Assay results: ChEMBL document CHEMBL4334552, “Discovery of BMS-986260, a Potent, Selective, and Orally Bioavailable TGFβR1 Inhibitor as an Immuno-oncology Agent” (ACS Med Chem Lett, 2020)
Activity calls are given as the source filed them. The calls are words filed in the database; no cut-off is given here.

How the values were obtained:
[1] = Half life in Balb/C mouse at 5 mg/kg, iv; assay type: ADME, organism-based; conditions: in vivo
Summary of the method: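 Male Balb/C mice (n = 3) dosed iv at 5 mg/kg in the same PK study as a 10 mg/kg oral arm. Vehicle was 70% 25 mM acetate buffer pH 4.0, 5% ethanol, 25% PEG 400. Half-life was taken from the iv arm.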

[2] = Total AUC in Balb/C mouse at 5 mg/kg, iv; assay type: ADME, organism-based; design: dose 5 mg/kg, route intravenous, time AUCmax; conditions: in vivo
Summary of the method: (§1)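 Male Balb/C mice (n = 3) dosed iv at 5 mg/kg and po at 10 mg/kg. Vehicle was 70% 25 mM acetate buffer pH 4.0, 5% ethanol and 25% PEG 400.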

[3] = Total AUC in Balb/C mouse at 10 mg/kg, po; assay type: ADME, organism-based; design: dose 10 mg/kg, route oral, time AUCmax; conditions: in vivo; summary of the method: as §1
[4] = Half life in human liver microsomes in presence of NADPH; assay type: ADME, Microsome
TGF-beta receptor type-1 [5] = target: T1, TGF-beta receptor type-1 (Homo sapiens, UniProt P36897); assay: Inhibition of TGFBR1 in TGFbeta-stimulated human NHLF cells assessed as reduction in SMAD2 nuclear translocation
T1 sequence (P36897 whole entry): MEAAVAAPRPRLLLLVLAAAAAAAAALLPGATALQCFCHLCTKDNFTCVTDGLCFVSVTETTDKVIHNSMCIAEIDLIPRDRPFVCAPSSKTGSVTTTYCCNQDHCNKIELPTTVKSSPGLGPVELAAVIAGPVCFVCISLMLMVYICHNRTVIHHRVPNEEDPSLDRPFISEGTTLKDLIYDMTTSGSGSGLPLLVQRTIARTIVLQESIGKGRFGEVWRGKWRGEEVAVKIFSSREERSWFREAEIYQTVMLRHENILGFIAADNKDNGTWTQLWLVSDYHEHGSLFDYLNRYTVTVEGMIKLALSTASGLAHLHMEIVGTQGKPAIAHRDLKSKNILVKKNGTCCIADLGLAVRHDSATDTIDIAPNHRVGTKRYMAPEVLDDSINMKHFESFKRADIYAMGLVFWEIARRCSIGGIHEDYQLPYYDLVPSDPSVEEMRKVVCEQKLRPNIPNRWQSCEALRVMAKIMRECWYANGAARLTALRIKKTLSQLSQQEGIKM

[6] = Protein binding in dog serum assessed as unbound fraction; assay type: ADME, cell-free, Canis lupus familiaris
[7] = Metabolic stability of compound in mouse liver microsomes assessed as compound remaining; assay type: ADME, Microsome
TGF-beta receptor type-1 [8] = target: T1, TGF-beta receptor type-1; assay: Inhibition of TGFbetaR1 in TGFbeta-stimulated human T cells assessed as reduction in SMAD3 phosphorylation preincubated for 1 hr followed by TGFbeta-stimulation for 90 mins by Alphalisa assay
TGF-beta receptor type-1 [9] = target: T1, TGF-beta receptor type-1; assay: Inhibition of TGFbetaR1 in anti-CD3/anti-CD28/IL-2/TGFbeta -stimulated human Treg cells assessed as downregulation of FOXP3 expression incubated for 5 days by flow cytometry analysis
[10] = Half life in dog liver microsomes in presence of UGT/UDPGA; assay type: ADME, Canis lupus familiaris, Microsome
[11] = Half life in human liver microsomes in presence of UGT/UDPGA; assay type: ADME, Microsome
[12] = Half life in dog hepatocytes; assay type: ADME, cell-based, Canis lupus familiaris, Hepatocyte
[13] = Half life in human hepatocytes; assay type: ADME, cell-based, Hepatocyte
[14] = target: T2, Nuclear receptor subfamily 1 group I member 2 (Homo sapiens, UniProt O75469); assay: Activation of PXR (unknown origin)
T2 sequence (O75469 whole entry): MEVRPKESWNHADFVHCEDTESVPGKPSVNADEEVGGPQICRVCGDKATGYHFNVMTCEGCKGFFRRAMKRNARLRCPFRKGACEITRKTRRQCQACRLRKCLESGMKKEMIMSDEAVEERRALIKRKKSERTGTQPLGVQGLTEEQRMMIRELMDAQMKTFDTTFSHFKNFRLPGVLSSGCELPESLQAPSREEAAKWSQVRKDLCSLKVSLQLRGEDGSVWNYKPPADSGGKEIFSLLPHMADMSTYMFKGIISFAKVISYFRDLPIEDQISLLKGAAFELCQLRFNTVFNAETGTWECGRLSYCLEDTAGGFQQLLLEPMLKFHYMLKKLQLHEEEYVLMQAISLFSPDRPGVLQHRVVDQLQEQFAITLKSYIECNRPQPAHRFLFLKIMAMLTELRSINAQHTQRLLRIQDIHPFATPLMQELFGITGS

PXR = target: T3, PXR (Homo sapiens, UniProt O75469); assay: Activation of PXR (unknown origin) relative to control
T3 sequence (O75469 whole entry): T2 sequence (O75469 whole entry)

[15] = Tmax in Sprague Dawley rat at 10 mg/kg, po; assay type: ADME, organism-based; conditions: in vivo
Summary of the method: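 Male Sprague–Dawley rats (n = 3) received a PEG400 solution iv at 5 mg/kg and po at 10 mg/kg.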

[16] = Half life in Sprague Dawley rat at 5 mg/kg, iv; assay type: ADME, organism-based; conditions: in vivo
Summary of the method: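 Male Sprague–Dawley rats (n = 3) dosed iv at 5 mg/kg as a PEG400 solution, alongside a 10 mg/kg oral arm. Half-life was derived from the iv profile.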

[17] = Clearance in Sprague Dawley rat at 5 mg/kg, iv; assay type: ADME, organism-based; conditions: in vivo
Summary of the method: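 Male Sprague–Dawley rats, n = 3, given 5 mg/kg iv or 10 mg/kg po as a PEG400 solution.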

[18] = Oral bioavailability in Beagle dog at 5 mg/kg; assay type: ADME, organism-based, Canis lupus familiaris; conditions: in vivo
Summary of the method: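 Male Beagle dogs (n = 2) were pretreated with pentagastrin and dosed iv at 1 mg/kg and po at 5 mg/kg. The oral vehicle was 5% ethanol, 45% PEG400 and 50% 25 mM acetate buffer pH 4.0. The iv vehicle was 5:45:50 EtOH/PEG400/saline at 1 mL/kg.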

Mus musculus = assay: Antitumor activity in compound-mediated tumor cured C57Bl/6 mouse allografted with mouse MC38 cells assessed as tumor growth following rechallenge with newly implanted mouse LL2 cells treated at 3.75 to 15 mg/kg, po qd for 28 days and cotreated with anti-PD1 at 10 mg/kg, ip every 4 days for 3 doses prior to LL2 cells rechallenge by digital caliper analysis; assay type: functional, organism-based
Summary of the method: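 Mice cured by oral dosing plus anti-PD-1 (10 mg/kg IP, every 4 days, three doses) were re-implanted with MC38 or LL2 cells. Tumor growth was compared with naive mice.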

[19] = Cardiovascular toxicity in rat 1 mg/kg, po dosed every 3 days on and 4 days off treatment regime for 1 month; assay type: organism-based; conditions: in vivo
TGF-beta receptor type-1 [20] = target: T4, TGF-beta receptor type-1 (Mus musculus, UniProt Q64729); assay: Inhibition of TGFBR1 in mouse biochemical assay assessed as apparent inhibition constant; conditions: read-out: Ki(app)
T4 sequence (Q64729 whole entry): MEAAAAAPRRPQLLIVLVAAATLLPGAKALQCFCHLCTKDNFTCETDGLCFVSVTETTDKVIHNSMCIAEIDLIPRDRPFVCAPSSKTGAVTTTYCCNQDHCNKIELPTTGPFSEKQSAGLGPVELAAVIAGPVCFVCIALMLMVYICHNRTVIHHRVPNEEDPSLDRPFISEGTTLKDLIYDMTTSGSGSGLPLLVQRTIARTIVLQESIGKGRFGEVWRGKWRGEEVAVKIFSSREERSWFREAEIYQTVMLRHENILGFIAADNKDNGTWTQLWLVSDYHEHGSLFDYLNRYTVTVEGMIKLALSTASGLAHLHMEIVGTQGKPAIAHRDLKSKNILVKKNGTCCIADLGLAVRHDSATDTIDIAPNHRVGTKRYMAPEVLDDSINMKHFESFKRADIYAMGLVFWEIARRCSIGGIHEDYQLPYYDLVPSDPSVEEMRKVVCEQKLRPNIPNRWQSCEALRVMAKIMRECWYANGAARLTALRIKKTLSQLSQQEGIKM

half-life [1]: 9.1 h
AUC [2]: 26.3 µM·h
AUC [3]: 80.5 µM·h
half-life [4]: 0.383 h
IC50 (TGF-beta receptor type-1 [5]): 190 nM
fraction unbound [6]: 0.13
Stability [7]: 81%
IC50 (TGF-beta receptor type-1 [8]): 150 nM
IC50 (TGF-beta receptor type-1 [9]): 230 nM
half-life [10]: 1.53 h
half-life [11]: > 2 h
half-life [12]: 1.03 h
half-life [13]: 0.9 h
EC50 [14]: > 24000 nM
Emax (PXR): 44%
Tmax [15]: 1.1 h
half-life [16]: 5.7 h
clearance [17]: 5.6 mL/min/kg
bioavailability [18]: 93%
Ki (TGF-beta receptor type-1 [20]): 1.4 nM
SMILES: N#Cc1cnc2ccc(-c3c(-c4ccc(F)c(Cl)c4)ncn3CCO)nn12
Activity (Mus musculus): inactive
Activity [19]: Non-Toxic
